Assay [1] concerns Canis familiaris. Kind of assay: Urinary excretion collected at 1-24 hr time after oral administration in dog (four animals per dose) at dose 6.25 mg/kg. In kind it is functional, Canis lupus familiaris, Urine. Put shortly: (§1)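 Trained male beagles, four per dose, fasted 24 h with tap water ad libitum. After bladder emptying, given 20 mL/kg tap water by stomach tube, then 4 mL/kg at each hourly catheterization; 2 h control collection, then oral dosing. Urine volume and Na⁺ (flame photometry) reported for 1–6, 7–24 and 1–24 h post-dose periods.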

Assay [2] is described as follows: It is the ratio, measured as saluretic activity in the dog as concentration of Cl- in urinary excretion (dose 0.4 mg/Kg, perorally) to that of (Na++K+). In kind it is functional, Urine. Put shortly: (§2)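 Trained male beagles, fasted 24 h with tap water ad libitum. Bladder emptied by catheter, then 20 mL/kg tap water by stomach tube, with 4 mL/kg water at each hourly catheterization up to 8 h. The first 2 h of urine served as control. Oral dosing came after the second catheterization, and 1–6 h urine was pooled. Na⁺ and K⁺ were measured by flame photometry, Cl⁻ argentometrically, in mequiv/kg.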

Assay [3] has as its system Canis familiaris. Kind of assay: sodium excretion collected at 1-24 hr time after oral administration in dog (four animals per dose) at dose 1.56 mg/kg. It is filed as functional, Canis lupus familiaris. An outline of the steps:
as §1

The species named for assay [4] is Rattus norvegicus. Kind of assay: Effect on (GFR) glomerular filtration rate in rats in comparison to furosemide activity.
Assay [5] has as its system Canis familiaris. Kind of assay: Urinary excretion collected at 1-6 hr time after oral administration in dog (four animals per dose) at dose 0.39 mg/kg. It is filed as functional, Canis lupus familiaris, Urine. Put shortly:
as §1

Assay [6] is described as follows: It is the ratio, measured as saluretic activity in the dog as concentration of Cl- in urinary excretion (dose 1.56 mg/Kg, perorally) to that of (Na+)+K+). It is filed as functional, Urine. An outline of the steps: as §2
Assay [7] is filed under the species Rattus norvegicus. Kind of assay: Effect on inulin U/P ratio in rats in comparison to furosemide activity.
Assay [8] deals with Canis familiaris. Kind of assay: Saluretic activity in the dog measured as concentration of Cl - in urinary excretion (2 animals/dose) at (dose 12.5 mg/Kg, perorally). In kind it is functional, Canis lupus familiaris, Urine. An outline of the steps:
(§3)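 Male beagles trained to the procedures, food withdrawn 24 h before, tap water ad libitum. Bladder emptied by catheter, then 20 mL/kg tap water by stomach tube, plus 4 mL/kg orally at each hourly catheterization up to 8 h. The first 2 h of urine served as control. Compound given orally after the second catheterization. Urine from 1–6 h post-dose pooled; Na⁺ and K⁺ by flame photometry, Cl⁻ argentometrically, in mequiv/kg.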

In assay [9] the test system is Canis familiaris. Kind of assay: Urinary excretion collected at 1-24 hr time after oral administration in dog (four animals per dose) at dose 0.39 mg/kg. It is filed as functional, Canis lupus familiaris, Urine. Put shortly:
as §1

Assay [10] has as its system Canis familiaris. Kind of assay: sodium excretion collected at 1-6 hr time after oral administration in dog (four animals per dose) at dose 6.25 mg/kg. In kind it is functional, Canis lupus familiaris. An outline of the steps:
as §1

Assay [11] concerns Canis familiaris. Kind of assay: Diuretic activity in the dog (2 animals/dose) at (dose 12.5 mg/Kg), when administered perorally. In kind it is functional, Canis lupus familiaris, Urine. An outline of the steps: as §2
Assay [12] can be described thus: It is the ratio, measured as saluretic activity in the dog as concentration of Na+ in urinary excretion (dose 12.5 mg/kg, p.o.) to that of K. Particulars: route oral. It is filed as functional, Urine. An outline of the steps: as §2
The test system of assay [13] is Canis familiaris. Kind of assay: sodium excretion collected at 1-6 hr time after oral administration in dog (four animals per dose) at dose 0.39 mg/kg. It is filed as functional, Canis lupus familiaris. Put shortly:
as §1

The species named for assay [14] is Rattus norvegicus. Kind of assay: Effect on Urine flow in rats in comparison to furosemide activity.
Assay [15] deals with Canis familiaris. Kind of assay: Saluretic activity in the dog measured as concentration of K+ in urinary excretion (2 animals/dose) at (dose 12.5 mg/Kg, perorally). In kind it is functional, Canis lupus familiaris, Urine. An outline of the steps:
(§4)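 Male beagles trained to rest on a table and to accept stomach tube and catheter. Food withdrawn 24 h before, tap water ad libitum. Bladder emptied by catheter, then 20 mL/kg tap water by stomach tube. Catheterized hourly up to 8 h with 4 mL/kg water orally each time; first 2 h urine served as control. Oral dosing after second catheterization. Pooled 1–6 h urine; Na⁺/K⁺ by flame photometry, Cl⁻ argentometrically.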

The subject of assay [16] is Canis familiaris. Kind of assay: Urinary excretion collected at 1-6 hr time after oral administration in dog (four animals per dose) at dose 1.56 mg/kg. It is filed as functional, Canis lupus familiaris, Urine. An outline of the steps: as §1
Assay [17] concerns Canis familiaris. Kind of assay: sodium excretion collected at 1-6 hr time after oral administration in dog (four animals per dose) at dose 1.56 mg/kg. In kind it is functional, Canis lupus familiaris. An outline of the steps: as §1
Assay [18] can be described thus: It is the ratio, measured as saluretic activity in the dog as concentration of Na+ in urinary excretion (dose 1.56 mg/Kg, perorally) to that of K. In kind it is functional, Urine. Put shortly: as §2
For assay [19], the system named is Canis familiaris. Kind of assay: Saluretic activity in the dog measured as concentration of Na+ in urinary excretion (2 animals/dose) at (dose 12.5 mg/Kg, perorally). In kind it is functional, Canis lupus familiaris, Urine. An outline of the steps:
as §4

The subject of assay [20] is Canis familiaris. Kind of assay: Urinary excretion collected at 7-24 hr time after oral administration in dog (four animals per dose) at dose 1.56 mg/kg. In kind it is functional, Canis lupus familiaris, Urine. Put shortly: as §1
The subject of assay [21] is Canis familiaris. Kind of assay: urinary excretion collected at 1-24 hr time after oral administration in dog (four animals per dose) dosed at 0.39 mg/kg.
The subject of assay [22] is Canis familiaris. Kind of assay: sodium excretion collected at 1-24 hr time after oral administration in dog (four animals per dose) dosed at 0.39 mg/kg. In kind it is functional, Canis lupus familiaris. An outline of the steps:
as §1

Assay [23] can be described thus: It is the ratio, measured as saluretic activity in the dog as concentration of Na+ in urinary excretion (dose 1.56 mg/Kg, po) to that of K. It is filed as functional, Urine. An outline of the steps:
as §2

The test system of assay [24] is Canis familiaris. Kind of assay: urinary excretion collected at 7-24 hr time after oral administration in dog (four animals per dose) dosed at 0.39 mg/kg. It is filed as functional, Canis lupus familiaris, Urine.
In assay [25] the test system is Canis familiaris. Kind of assay: sodium excretion collected at 1-24 hr time after oral administration in dog (four animals per dose) dosed at 0.05 mg/kg. It is filed as functional, Canis lupus familiaris. Put shortly: as §1
Assay [26] concerns Canis familiaris. Kind of assay: urinary excretion collected at 1-6 hr time after oral administration in dog (four animals per dose) dosed at 0.05 mg/kg. It is filed as functional, Canis lupus familiaris, Urine. Put shortly:
(§5)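 Trained male beagles, four per dose, fasted 24 h with tap water ad libitum. The bladder was emptied by catheter, then 20 mL/kg tap water was given by stomach tube. Dogs were catheterized hourly with 4 mL/kg water orally each time, and the first 2 h served as control. Compound was given orally after the second catheterization. Urine volume and flame-photometric Na⁺ were measured over 1-6, 7-24 and 1-24 h.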

The subject of assay [27] is Canis familiaris. Kind of assay: Saluretic activity in the dog measured as concentration of K+ in urinary excretion (2 animals/dose) at (dose 0.025 mg/Kg, perorally). In kind it is functional, Canis lupus familiaris, Urine. Put shortly: as §3
Assay [28] has as its system Canis familiaris. Kind of assay: urinary excretion collected at 1-6 hr time after oral administration in dog (four animals per dose) dosed at 3.12 mg/kg. It is filed as functional, Canis lupus familiaris, Urine.
For assay [29], the system named is Canis familiaris. Kind of assay: Diuretic activity in the dog (2 animals/dose) at (dose 0.025 mg/Kg), when administered perorally. It is filed as functional, Canis lupus familiaris, Urine. An outline of the steps: as §2
Assay [30] relates to Canis familiaris. Kind of assay: Saluretic activity in the dog measured as concentration of Na+ in urinary excretion (2 animals/dose) at (dose 0.025 mg/Kg, perorally). In kind it is functional, Canis lupus familiaris, Urine. An outline of the steps:
as §4

The subject of assay [31] is Canis familiaris. Kind of assay: Urinary excretion collected at 1-6 hr time after oral administration in dog (four animals per dose) dosed at 0.39 mg/kg. It is filed as functional, Canis lupus familiaris, Urine. Put shortly:
as §1

Assay [32] in a line: It is the ratio, measured as saluretic activity in the dog as concentration of Cl- in urinary excretion (dose 0.4 mg/Kg, po) to that of (Na+)+(K+). In kind it is functional, Urine. An outline of the steps:
as §2

Assay [33] deals with Canis familiaris. Kind of assay: sodium excretion collected at 7-24h time after oral administration in dog (four animals per dose) dosed at 0.05 mg/kg. In kind it is functional, Canis lupus familiaris. An outline of the steps:
as §5

For `NS(=O)(=O)c1cc(S(=O)(=O)[O-])c(NCc2ccco2)cc1Oc1ccccc1.[Na+]`, the Urinary excretion in the assay on Canis familiaris [1] amounted to 111.1 mL/kg; in the assay on Canis familiaris [5] it was 41.6 mL/kg; with Canis familiaris [9], 50.9 mL/kg; in the assay with Canis familiaris [16], 61.1 mL/kg; in the assay with Canis familiaris [20], 12.3 mL/kg. For the same compound, the Ratio stood at 1.1 in [2]; 0.95 in assay [6]; 7.66 in the assay listed under Rattus norvegicus [7]; 5.5 in assay [12]; 4.9 in assay [18]. Further, the Na+ excretion was 5.4 mequiv kg-1 with Canis familiaris [3], 6.52 mequiv kg-1 in the assay with Canis familiaris [10], 1.57 mequiv kg-1 in the assay with Canis familiaris [13] and 4.97 mequiv kg-1 in the assay with Canis familiaris [17]. In the assay filed under Rattus norvegicus [4], this compound showed a GFR of 0.413 L/h/kg. Besides, the Saldiuretic activity in the assay on Canis familiaris [8] is 7.13 m equiv 6hr-1 kg-1; in the assay on Canis familiaris [15], 1.17 m equiv 6hr-1 kg-1. Further, in the assay on Canis familiaris [11], the Diuretic activity came out at 74.3 ml kg-1 6hr-1. This compound also showed a Volume in the assay listed under Rattus norvegicus [14] of 0.0545 L/h/kg. The same compound gave a Saluretic activity in the assay on Canis familiaris [19] of 6.49 m equiv 6hr-1 kg-1.
For the compound `CN(c1ccccc1)c1cc(NCc2ccco2)c(S(=O)(=O)[O-])cc1S(N)(=O)=O.[Na+]`, the Urinary excretion came to 95.7 mL/kg in the assay on Canis familiaris [21]; 20.4 mL/kg in the assay on Canis familiaris [24]; 40.5 mL/kg in the assay with Canis familiaris [26]; 61.2 mL/kg in the assay on Canis familiaris [28]; 75.3 mL/kg in the assay with Canis familiaris [31]. The figures for the Na+ excretion with Canis familiaris [22], with Canis familiaris [25] and in the assay with Canis familiaris [33] were 5.81 mequiv kg-1, 1.51 mequiv kg-1 and 0.22 mequiv kg-1, respectively. Also, the results for the Ratio in [23] and in [32] were 4.9 and 1, respectively. The Saluretic activity is 0.2 m equiv 6hr-1 kg-1 in the assay with Canis familiaris [27] and 0.45 m equiv 6hr-1 kg-1 in the assay on Canis familiaris [30]. The same compound came in with a Diuretic activity in the assay on Canis familiaris [29] of 33.3 ml kg-1 6hr-1.
